The record followed here is ChEMBL document CHEMBL1154352, “Toll-like receptor 7 selective synthetic oligoribonucleotide agonists: synthesis and structure-activity relationship studies” (J Med Chem, 2009).

The target of experiment [1] is T1, Toll-like receptor 8 (Homo sapiens) (UniProt Q9NR97).
T1 sequence (whole entry): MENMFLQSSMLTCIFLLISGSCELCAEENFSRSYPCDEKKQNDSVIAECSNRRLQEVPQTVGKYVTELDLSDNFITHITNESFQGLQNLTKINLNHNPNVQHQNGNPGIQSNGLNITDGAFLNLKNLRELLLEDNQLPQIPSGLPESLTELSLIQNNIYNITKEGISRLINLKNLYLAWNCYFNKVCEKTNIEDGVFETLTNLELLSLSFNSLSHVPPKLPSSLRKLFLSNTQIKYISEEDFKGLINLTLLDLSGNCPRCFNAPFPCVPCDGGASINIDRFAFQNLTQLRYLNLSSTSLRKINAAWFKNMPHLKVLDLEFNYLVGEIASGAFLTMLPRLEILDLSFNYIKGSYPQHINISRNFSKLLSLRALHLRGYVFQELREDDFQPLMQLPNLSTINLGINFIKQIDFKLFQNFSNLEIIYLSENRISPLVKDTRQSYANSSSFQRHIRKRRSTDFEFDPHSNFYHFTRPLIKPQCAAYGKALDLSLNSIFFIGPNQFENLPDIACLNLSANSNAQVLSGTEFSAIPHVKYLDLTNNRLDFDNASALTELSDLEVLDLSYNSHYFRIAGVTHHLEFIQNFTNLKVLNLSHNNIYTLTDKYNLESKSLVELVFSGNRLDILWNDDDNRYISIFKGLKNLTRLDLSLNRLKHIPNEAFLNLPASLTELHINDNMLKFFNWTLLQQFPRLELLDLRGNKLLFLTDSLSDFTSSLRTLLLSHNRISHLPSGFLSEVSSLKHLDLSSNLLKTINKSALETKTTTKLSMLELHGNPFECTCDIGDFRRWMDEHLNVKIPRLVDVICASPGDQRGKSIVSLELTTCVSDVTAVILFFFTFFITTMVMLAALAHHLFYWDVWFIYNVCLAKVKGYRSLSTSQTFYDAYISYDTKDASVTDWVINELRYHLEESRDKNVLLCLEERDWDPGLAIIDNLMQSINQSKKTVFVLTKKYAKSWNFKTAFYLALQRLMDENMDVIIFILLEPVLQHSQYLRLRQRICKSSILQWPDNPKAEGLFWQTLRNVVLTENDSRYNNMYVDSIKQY
The experiment is described as follows: Activation of human TLR8 expressed in HEK293XL assessed as fold induction of NF-kappaB activity at 50 ug/ml after 18 hrs by reporter gene assay relative to control. The method in brief:
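HEK293 cells stably expressing human TLR7 or TLR8, transiently transfected with SEAP reporter plasmid; medium replaced, SIMRA compounds added, 18 h incubation. Supernatant SEAP measured by QuantiBlue; expressed as fold increase in NF-κB activity over PBS control. Tabulated data at 50 μg/mL, representative of three independent experiments.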
For orientation: Reporter assays use an easily measured gene product as a stand-in for the process of interest.

In experiment [2] the target is T2, Toll-like receptor 9 (Mus musculus) (UniProt Q9EQU3).
T2 sequence (whole entry): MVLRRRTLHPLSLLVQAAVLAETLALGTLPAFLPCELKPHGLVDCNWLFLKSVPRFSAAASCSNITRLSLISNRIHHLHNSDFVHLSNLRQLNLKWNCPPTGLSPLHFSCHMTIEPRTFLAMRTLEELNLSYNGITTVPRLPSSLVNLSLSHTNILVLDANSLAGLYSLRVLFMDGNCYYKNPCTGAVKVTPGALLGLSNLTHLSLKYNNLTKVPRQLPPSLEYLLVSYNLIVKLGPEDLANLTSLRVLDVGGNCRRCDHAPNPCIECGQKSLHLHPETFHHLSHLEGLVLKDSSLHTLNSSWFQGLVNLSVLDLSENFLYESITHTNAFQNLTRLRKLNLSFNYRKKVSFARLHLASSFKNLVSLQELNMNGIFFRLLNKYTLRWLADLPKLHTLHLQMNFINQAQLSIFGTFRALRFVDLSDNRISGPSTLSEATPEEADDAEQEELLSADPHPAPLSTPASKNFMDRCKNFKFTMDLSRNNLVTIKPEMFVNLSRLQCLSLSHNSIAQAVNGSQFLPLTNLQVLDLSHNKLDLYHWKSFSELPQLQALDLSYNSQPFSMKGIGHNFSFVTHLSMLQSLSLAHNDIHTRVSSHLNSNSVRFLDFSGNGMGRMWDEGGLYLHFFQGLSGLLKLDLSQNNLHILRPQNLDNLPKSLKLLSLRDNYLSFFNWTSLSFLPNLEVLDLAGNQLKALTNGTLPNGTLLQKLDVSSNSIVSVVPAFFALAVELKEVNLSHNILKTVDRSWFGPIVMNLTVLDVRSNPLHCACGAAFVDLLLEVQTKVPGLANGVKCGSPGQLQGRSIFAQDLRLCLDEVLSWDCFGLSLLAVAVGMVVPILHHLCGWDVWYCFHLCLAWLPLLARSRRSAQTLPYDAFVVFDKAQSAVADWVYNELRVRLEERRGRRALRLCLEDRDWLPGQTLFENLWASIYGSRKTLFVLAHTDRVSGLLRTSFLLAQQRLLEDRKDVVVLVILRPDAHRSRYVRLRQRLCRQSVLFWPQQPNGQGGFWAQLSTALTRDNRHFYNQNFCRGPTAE
Kind of experiment: Activation of mouse TLR9 expressed in HEK293 assessed as induction of NF-kappaB activity reporter gene assay. The experiment is classed as cell-based.

The test system of experiment [3] is Splenocyte. The experiment is described as follows: Immunomodulatory activity in C57BL/6 mouse splenocytes bearing TLR7 receptor assessed as IL6 release at 100 ug/ml after 24 hrs by ELISA. The experiment is classed as functional, cell-based. In a few lines:
(§1)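 C57BL/6 splenocytes in RPMI 1640 with 10% FBS, penicillin/streptomycin, 2 mM L-glutamine, plated at 5 × 10^6 cells/mL; compounds in PBS added, 37 °C for 24 h. Supernatant IL-12 and IL-6 by ELISA; representative of three independent experiments.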
Background: An ELISA detects its analyte on a solid surface through an enzyme-linked reagent.

Experiment [4] has as its system Splenocyte. Kind of experiment: Immunomodulatory activity in C57BL/6 mouse splenocytes bearing TLR7 receptor assessed as IL12 release at 100 ug/ml after 24 hrs by ELISA. The experiment is classed as functional, cell-based. In a few lines:
as §1

Activity calls are given as the source filed them. The rule behind the calls is not given here.

Regarding `Nc1ccn([C@@H]2O[C@H](COP(=O)(S)O[C@H]3[C@@H](O)[C@H](n4cnc5c(N)ncnc54)O[C@@H]3CO)[C@@H](OP(=O)(S)OC[C@H]3O[C@@H](n4ccc(=O)[nH]c4=O)[C@H](O)[C@@H]3OP(=O)(S)OC[C@H]3O[C@@H](n4ccc(=O)[nH]c4=O)[C@H](O)[C@@H]3OP(=O)(S)OC[C@H]3O[C@@H](n4ccc5c(=O)[nH]c(N)nc54)[C@H](O)[C@@H]3OP(=O)(S)OC[C@H]3O[C@@H](n4cnc5c(N)ncnc54)[C@H](O)[C@@H]3OP(=O)(S)OC[C@H]3O[C@@H](n4ccc(N)nc4=O)[C@H](O)[C@@H]3OP(=O)(S)OC[C@H]3O[C@@H](n4ccc(=O)[nH]c4=O)[C@H](O)[C@@H]3OP(=O)(S)OC[C@H]3O[C@@H](n4ccc(=O)[nH]c4=O)[C@H](O)[C@@H]3OP(=O)(S)OC[C@H]3O[C@@H](n4ccc5c(=O)[nH]c(N)nc54)[C@H](O)[C@@H]3OP(=O)(S)OC[C@H]3O[C@@H](n4cnc5c(N)ncnc54)[C@H](O)[C@@H]3OP(=O)(S)OCC(O)COP(=O)(S)O[C@H]3[C@@H](O)[C@H](n4cnc5c(N)ncnc54)O[C@@H]3COP(=O)(S)O[C@H]3[C@@H](O)[C@H](n4ccc5c(=O)[nH]c(N)nc54)O[C@@H]3COP(=O)(S)O[C@H]3[C@@H](O)[C@H](n4ccc(=O)[nH]c4=O)O[C@@H]3COP(=O)(S)O[C@H]3[C@@H](O)[C@H](n4ccc(=O)[nH]c4=O)O[C@@H]3COP(=O)(S)O[C@H]3[C@@H](O)[C@H](n4ccc(N)nc4=O)O[C@@H]3COP(=O)(S)O[C@H]3[C@@H](O)[C@H](n4cnc5c(N)ncnc54)O[C@@H]3COP(=O)(S)O[C@H]3[C@@H](O)[C@H](n4ccc5c(=O)[nH]c(N)nc54)O[C@@H]3COP(=O)(S)O[C@H]3[C@@H](O)[C@H](n4ccc(=O)[nH]c4=O)O[C@@H]3COP(=O)(S)O[C@H]3[C@@H](O)[C@H](n4ccc(=O)[nH]c4=O)O[C@@H]3COP(=O)(S)O[C@H]3[C@@H](O)[C@H](n4ccc(N)nc4=O)O[C@@H]3COP(=O)(S)O[C@H]3[C@@H](O)[C@H](n4cnc5c(N)ncnc54)O[C@@H]3CO)[C@H]2O)c(=O)n1` (some centres not stated), the fold change (FC) in experiment [1] amounted to 1.4. Also, the result in experiment [2] was inactive. In addition, the result with Splenocyte [3] and with Splenocyte [4] was Active.

As for `Nc1ccn([C@@H]2O[C@H](COP(=O)(S)O[C@H]3[C@@H](O)[C@H](n4ccc(N)nc4=O)O[C@@H]3COP(=O)(S)O[C@H]3[C@@H](O)[C@H](n4cnc5c(N)ncnc54)O[C@@H]3COP(=O)(S)O[C@H]3[C@@H](O)[C@H](n4ccc5c(=O)[nH]c(N)nc54)O[C@@H]3COP(=O)(S)O[C@H]3[C@@H](O)[C@H](n4ccc(=O)[nH]c4=O)O[C@@H]3COP(=O)(S)O[C@H]3[C@@H](O)[C@H](n4ccc(=O)[nH]c4=O)O[C@@H]3COP(=O)(S)O[C@H]3[C@@H](O)[C@H](n4ccc(N)nc4=O)O[C@@H]3COP(=O)(S)O[C@H]3[C@@H](O)[C@H](n4cnc5c(N)ncnc54)O[C@@H]3CO)[C@@H](OP(=O)(S)OC[C@H]3O[C@@H](n4ccc(=O)[nH]c4=O)[C@H](O)[C@@H]3OP(=O)(S)OC[C@H]3O[C@@H](n4ccc(=O)[nH]c4=O)[C@H](O)[C@@H]3OP(=O)(S)OC[C@H]3O[C@@H](n4ccc(=O)[nH]c4=O)[C@H](O)[C@@H]3OP(=O)(S)OCC(O)COP(=O)(S)O[C@H]3[C@@H](O)[C@H](n4ccc(=O)[nH]c4=O)O[C@@H]3COP(=O)(S)O[C@H]3[C@@H](O)[C@H](n4ccc(=O)[nH]c4=O)O[C@@H]3COP(=O)(S)O[C@H]3[C@@H](O)[C@H](n4ccc(=O)[nH]c4=O)O[C@@H]3COP(=O)(S)O[C@H]3[C@@H](O)[C@H](n4ccc(N)nc4=O)O[C@@H]3COP(=O)(S)O[C@H]3[C@@H](O)[C@H](n4ccc(N)nc4=O)O[C@@H]3COP(=O)(S)O[C@H]3[C@@H](O)[C@H](n4cnc5c(N)ncnc54)O[C@@H]3COP(=O)(S)O[C@H]3[C@@H](O)[C@H](n4ccc5c(=O)[nH]c(N)nc54)O[C@@H]3COP(=O)(S)O[C@H]3[C@@H](O)[C@H](n4ccc(=O)[nH]c4=O)O[C@@H]3COP(=O)(S)O[C@H]3[C@@H](O)[C@H](n4ccc(=O)[nH]c4=O)O[C@@H]3COP(=O)(S)O[C@H]3[C@@H](O)[C@H](n4ccc(N)nc4=O)O[C@@H]3COP(=O)(S)O[C@H]3[C@@H](O)[C@H](n4cnc5c(N)ncnc54)O[C@@H]3CO)[C@H]2O)c(=O)n1` (some centres not stated), the fold change (FC) in experiment [1] worked out at 1.8. For the same molecule, in experiment [2], the result was inactive. Further, the outcome in the experiment with Splenocyte [3] and with Splenocyte [4] was Active.

For `Nc1ccn([C@@H]2O[C@H](COP(=O)(S)O[C@H]3[C@@H](O)[C@H](n4cnc5c(N)ncnc54)O[C@@H]3COP(=O)(S)O[C@H]3[C@@H](O)[C@H](n4cnc5c(N)ncnc54)O[C@@H]3CO)[C@@H](OP(=O)(S)OC[C@H]3O[C@@H](n4ccc(=O)[nH]c4=O)[C@H](O)[C@@H]3OP(=O)(S)OC[C@H]3O[C@@H](n4ccc5c(=O)[nH]c(N)nc54)[C@H](O)[C@@H]3OP(=O)(S)OC[C@H]3O[C@@H](n4ccc(N)nc4=O)[C@H](O)[C@@H]3OP(=O)(S)OC[C@H]3O[C@@H](n4ccc5c(=O)[nH]c(N)nc54)[C@H](O)[C@@H]3OP(=O)(S)OC[C@H]3O[C@@H](n4cnc5c(N)ncnc54)[C@H](O)[C@@H]3OP(=O)(S)OC[C@H]3O[C@@H](n4ccc(N)nc4=O)[C@H](O)[C@@H]3OP(=O)(S)OC[C@H]3O[C@@H](n4ccc(=O)[nH]c4=O)[C@H](O)[C@@H]3OP(=O)(S)OC[C@H]3O[C@@H](n4ccc(=O)[nH]c4=O)[C@H](O)[C@@H]3OP(=O)(S)OCC(O)COP(=O)(S)O[C@H]3[C@@H](O)[C@H](n4ccc(=O)[nH]c4=O)O[C@@H]3COP(=O)(S)O[C@H]3[C@@H](O)[C@H](n4ccc(=O)[nH]c4=O)O[C@@H]3COP(=O)(S)O[C@H]3[C@@H](O)[C@H](n4ccc(N)nc4=O)O[C@@H]3COP(=O)(S)O[C@H]3[C@@H](O)[C@H](n4cnc5c(N)ncnc54)O[C@@H]3COP(=O)(S)O[C@H]3[C@@H](O)[C@H](n4ccc5c(=O)[nH]c(N)nc54)O[C@@H]3COP(=O)(S)O[C@H]3[C@@H](O)[C@H](n4ccc(N)nc4=O)O[C@@H]3COP(=O)(S)O[C@H]3[C@@H](O)[C@H](n4ccc5c(=O)[nH]c(N)nc54)O[C@@H]3COP(=O)(S)O[C@H]3[C@@H](O)[C@H](n4ccc(=O)[nH]c4=O)O[C@@H]3COP(=O)(S)O[C@H]3[C@@H](O)[C@H](n4ccc(N)nc4=O)O[C@@H]3COP(=O)(S)O[C@H]3[C@@H](O)[C@H](n4cnc5c(N)ncnc54)O[C@@H]3COP(=O)(S)O[C@H]3[C@@H](O)[C@H](n4cnc5c(N)ncnc54)O[C@@H]3CO)[C@H]2O)c(=O)n1` (some centres not stated), in experiment [1], the fold change (FC) was 0.3. In addition, the result in experiment [2] was inactive. Also, the outcome with Splenocyte [3] and with Splenocyte [4] was Active.
